Data: ChEMBL document CHEMBL3774328, “Optimization by Molecular Fine Tuning of Dihydro-β-agarofuran Sesquiterpenoids as Reversers of P-Glycoprotein-Mediated Multidrug Resistance” (J Med Chem, 2016)

What was measured:
[1] = Intrinsic cytotoxicity against mouse NIH/3T3 cells assessed as cell growth at 60 uM by MTT assay; type: cell-based, NIH3T3; settings: read-out: Activity
Procedure, shortened: (§1)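 Intrinsic cytotoxicity was measured by MTT in parental NIH-3T3 and MDR1-G185 cells. CC50 came from a four-parameter logistic fit. The top tested concentration was 60 μM, limited by DMSO toxicity, and growth at 60 μM is given as % of untreated control. Mean ± SD of three independent experiments in duplicate.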

[2] = Intrinsic cytotoxicity against mouse NIH/3T3 cells by MTT assay; type: cell-based, NIH3T3; procedure, shortened: as §1
[3] = biological target: T1, ATP-dependent translocase ABCB1 (Homo sapiens, UniProt P08183); test: Inhibition of human MDR1 expressed in mouse NIH/3T3 cells assessed as reduction in daunomycin IC50 at 1 uM by MTT assay; type: cell-based; settings: nih3t3, 1 µM
Procedure, shortened: (§2)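 Parental NIH-3T3 and MDR1-G185 cells were grown in DMEM with 10% iFBS. They were exposed to increasing DNM or VLB (up to 500 ng/mL) with or without compound at fixed 1, 3 or 10 μM. Growth was read by MTT, and IC50 came from a four-parameter logistic fit. Mean ± SD of two independent experiments in triplicate.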

[4] = biological target: T1, ATP-dependent translocase ABCB1; test: Potency index, ratio of vinblastine reversal index to compound reversal index for human MDR1 expressed in mouse NIH/3T3 cells at 3 uM; type: cell-based; settings: nih/3t3, 3 µM
[5] = biological target: T1, ATP-dependent translocase ABCB1; test: Inhibition of human MDR1 expressed in mouse NIH/3T3 cells assessed as reduction in daunomycin IC50 at 3 uM by MTT assay; type: cell-based; settings: nih3t3, 3 µM
Procedure, shortened: as §2, with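 “fit. Reversal index = IC50 without compound / IC50 with compound in MDR1 cells.” for “fit.”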

[6] = biological target: T1, ATP-dependent translocase ABCB1; test: Inhibition of human MDR1 expressed in mouse NIH/3T3 cells assessed as reduction in vinblastine IC50 at 10 uM by MTT assay; type: cell-based; settings: nih3t3, 10 µM
Procedure, shortened: as §2, with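 “fit. Reversal index = IC50 without compound / IC50 with compound in MDR1 cells.” for “fit.”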

[7] = biological target: T1, ATP-dependent translocase ABCB1; test: Inhibition of human MDR1 expressed in mouse NIH/3T3 cells assessed as reduction in daunomycin IC50 at 10 uM by MTT assay; type: cell-based; settings: nih3t3, 10 µM
Procedure, shortened: as §2, with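 “fit. Reversal index = IC50 without compound / IC50 with compound in MDR1 cells.” for “fit.”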

[8] = biological target: T1, ATP-dependent translocase ABCB1; test: Inhibition of human MDR1 expressed in mouse NIH/3T3 cells assessed as inhibition of daunomycin efflux incubated for 30 mins by flow cytometry; type: cell-based, NIH3T3
Procedure, shortened: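 Ki for DNM efflux. MDR1-G185 NIH-3T3 cells were incubated 30 min at 37 °C with DNM (2 μM) and varying compound concentrations, then read by flow cytometry. Fluorescence was converted to % P-gp inhibition, normalized to cells treated with 5 mM sodium orthovanadate (100%). Ki was fitted from I = (Imax × S)/(Ki + S). Mean ± SD of three independent experiments in triplicate.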

[9] = Intrinsic cytotoxicity against mouse NIH/3T3 cells transfected with human MDR1 by MTT assay; type: ADME, cell-based, NIH3T3; procedure, shortened: as §1
[10] = biological target: T1, ATP-dependent translocase ABCB1; test: Inhibition of human MDR1 expressed in mouse NIH/3T3 cells assessed as reduction in vinblastine IC50 at 3 uM by MTT assay; type: cell-based; settings: nih3t3, 3 µM
Procedure, shortened: as §2, with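 “fit. Reversal index = IC50 without compound / IC50 with compound in MDR1 cells.” for “fit.”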

[11] = biological target: T1, ATP-dependent translocase ABCB1; test: Inhibition of human MDR1 expressed in mouse NIH/3T3 cells assessed as daunomycin retention at 10 uM incubated for 30 mins by flow cytometry; type: cell-based; parameters: scale not given: the % may be the effect or the level left; settings: nih3t3, 0.5 h
Procedure, shortened: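 DNM retention by flow cytometry. MDR1-G185 NIH-3T3 cells in log phase were seeded 24 h before at 10^5 cells/well. They were incubated 30 min at 37 °C in DMEM + 10% iFBS with DNM (2 μM), with or without compound (10 μM). Cells were then washed twice in ice-cold PBS, trypsinized and read immediately for single-cell fluorescence.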

[12] = biological target: T1, ATP-dependent translocase ABCB1; test: Inhibition of human MDR1 expressed in mouse NIH/3T3 cells assessed as reduction in vinblastine IC50 at 1 uM by MTT assay; type: cell-based; settings: nih3t3, 1 µM
Procedure, shortened: as §2, with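 “fit. Reversal index = IC50 without compound / IC50 with compound in MDR1 cells.” for “fit.”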

[13] = biological target: T1, ATP-dependent translocase ABCB1; test: Potency index, ratio of daunomycin reversal index to compound reversal index for human MDR1 expressed in mouse NIH/3T3 cells at 1 uM; type: cell-based; settings: nih/3t3, 1 µM
Procedure, shortened: (§3)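 Each RI comes from the MTT dose-response of DNM or VLB (up to 500 ng/mL), with or without modulator.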

[14] = Intrinsic cytotoxicity against mouse NIH/3T3 cells transfected with human MDR1 assessed as cell growth at 60 uM by MTT assay; type: ADME, cell-based, NIH3T3; settings: read-out: Activity; procedure, shortened: as §1
[15] = biological target: T1, ATP-dependent translocase ABCB1; test: Potency index, ratio of vinblastine reversal index to compound reversal index for human MDR1 expressed in mouse NIH/3T3 cells at 1 uM; type: cell-based; settings: nih/3t3, 1 µM; procedure, shortened: as §3

T1 sequence (P08183 whole entry): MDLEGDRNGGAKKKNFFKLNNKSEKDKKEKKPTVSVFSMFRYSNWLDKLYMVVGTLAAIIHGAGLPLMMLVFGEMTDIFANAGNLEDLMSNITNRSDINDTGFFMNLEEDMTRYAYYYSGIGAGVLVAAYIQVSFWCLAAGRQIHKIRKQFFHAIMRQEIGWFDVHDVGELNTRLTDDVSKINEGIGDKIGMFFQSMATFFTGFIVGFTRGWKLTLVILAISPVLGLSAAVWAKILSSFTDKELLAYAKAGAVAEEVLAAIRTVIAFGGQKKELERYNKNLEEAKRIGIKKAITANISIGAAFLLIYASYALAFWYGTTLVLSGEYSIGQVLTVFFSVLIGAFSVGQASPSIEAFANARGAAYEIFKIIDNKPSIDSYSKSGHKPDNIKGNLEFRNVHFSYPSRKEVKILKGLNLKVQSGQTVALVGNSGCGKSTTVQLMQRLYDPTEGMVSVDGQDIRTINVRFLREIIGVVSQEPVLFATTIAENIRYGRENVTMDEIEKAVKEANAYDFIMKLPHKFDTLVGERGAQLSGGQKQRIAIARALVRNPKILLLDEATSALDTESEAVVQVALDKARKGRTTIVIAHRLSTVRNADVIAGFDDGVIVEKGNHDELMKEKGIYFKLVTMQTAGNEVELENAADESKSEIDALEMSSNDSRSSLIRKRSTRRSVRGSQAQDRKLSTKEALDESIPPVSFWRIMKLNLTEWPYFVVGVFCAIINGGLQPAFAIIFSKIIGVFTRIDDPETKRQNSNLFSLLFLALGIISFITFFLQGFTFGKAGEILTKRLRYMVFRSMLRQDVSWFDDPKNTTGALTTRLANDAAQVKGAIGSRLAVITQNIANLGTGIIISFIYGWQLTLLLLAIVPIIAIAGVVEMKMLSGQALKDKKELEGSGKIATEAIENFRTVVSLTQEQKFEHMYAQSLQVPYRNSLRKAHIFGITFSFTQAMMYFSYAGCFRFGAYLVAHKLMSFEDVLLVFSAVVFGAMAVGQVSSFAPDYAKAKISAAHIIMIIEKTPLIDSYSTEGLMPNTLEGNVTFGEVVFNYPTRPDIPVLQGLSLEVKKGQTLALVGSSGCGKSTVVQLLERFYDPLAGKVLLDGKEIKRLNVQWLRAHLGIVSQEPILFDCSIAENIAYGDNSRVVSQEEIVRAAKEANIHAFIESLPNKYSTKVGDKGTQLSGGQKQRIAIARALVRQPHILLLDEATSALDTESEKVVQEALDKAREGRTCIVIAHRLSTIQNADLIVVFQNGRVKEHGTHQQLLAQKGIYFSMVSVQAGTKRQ

SMILES	fold change (FC) [3]	Ratio [4]	fold change (FC) [5]	fold change (FC) [6]	fold change (FC) [7]	Ki [8]	fold change (FC) [10]	Activity [11]	fold change (FC) [12]	Ratio [13]	Ratio [15]	viability at 60 µM [1]	CC50 [2]	CC50 [9]	viability at 60 µM [14]
CC(=O)O[C@H]1CC[C@](C)(O)[C@]23OC(C)(C)[C@H]([C@H](OC(=O)/C=C/c4ccccc4)[C@H](OC(=O)c4ccccc4)[C@]12C)[C@H]3OC(=O)CCl						1.52 µM		83%					7.4 µM	5.3 µM	
C=C1CC[C@H](OC(C)=O)[C@@]2(C)[C@@H](OC(=O)c3ccccc3)[C@@H](OC(=O)/C=C/c3ccccc3)[C@@H]3[C@@H](O)[C@]12OC3(C)C								66%							
C=C1CC[C@H](OC(C)=O)[C@@]2(C)[C@@H](OC(=O)c3ccccc3)[C@@H](OC(=O)/C=C/c3ccccc3)[C@@H]3[C@@H](OC(=O)CCl)[C@]12OC3(C)C								66%							
CC(=O)O[C@H]1CC[C@](C)(O)[C@]23OC(C)(C)[C@H]([C@H](OC(=O)/C=C/c4ccccc4)[C@H](OC(=O)c4ccccc4)[C@]12C)[C@H]3OC(=O)N(C)C	11.8		13.9	90.2	16.3	1.21 µM	37.7		11.2	3			56.3 µM	24 µM	
CC(=O)O[C@H]1CC[C@](C)(OC(=O)CNCC(C)C)[C@]23OC(C)(C)[C@H]([C@H](OC(=O)/C=C/c4ccccc4)[C@H](OC(=O)c4ccccc4)[C@]12C)[C@H]3OC(C)=O	10		15.1	82.9	22.2	0.63 µM	49.1		20.6	3			37.3 µM	34.6 µM	
CC(=O)O[C@H]1CC[C@](C)(O)[C@]23OC(C)(C)[C@H]([C@H](OC(=O)/C=C/c4ccccc4)[C@H](OC(=O)c4ccccc4)[C@]12C)[C@H]3OS(C)(=O)=O	7	2	11.1	149.2	16.3	0.6 µM	86.6	83%	18.5			69.1%	> 60 µM	31.7 µM	
C=C1CC[C@H](OC(C)=O)[C@@]2(C)[C@@H](OC(=O)c3ccccc3)[C@@H](OC(=O)/C=C/c3ccccc3)[C@@H]3[C@@H](OS(C)(=O)=O)[C@]12OC3(C)C								66%							
COc1ccc(CCN(C)CCCC(C#N)(c2ccc(OC)c(OC)c2)C(C)C)cc1OC (centres undefined)			6.2	129.9	10.8		27.8		8.7					> 60 µM	76.9%
CCC(=O)O[C@@H]1[C@H]2[C@H](OC(=O)/C=C/c3ccccc3)[C@H](OC(=O)c3ccccc3)[C@]3(C)[C@@H](OC(C)=O)CC[C@](C)(O)[C@@]13OC2(C)C	10.8	2	11.5	110.9	12.4	0.54 µM	69		19.1	3		68.6%	> 60 µM	24.9 µM	
CC(=O)O[C@H]1CC[C@](C)(O)[C@]23OC(C)(C)[C@H]([C@H](OC(=O)/C=C/c4ccccc4)[C@H](OC(=O)c4ccccc4)[C@]12C)[C@H]3OC(=O)c1cnccn1	2.3		4	20.6	9	1.74 µM	8.8		3.7			66.3%	> 60 µM	> 60 µM	86.2%

More lines, main results first:

fold change (FC) [3]	Ratio [4]	fold change (FC) [5]	fold change (FC) [6]	fold change (FC) [7]	Ki [8]	fold change (FC) [10]	Activity [11]	fold change (FC) [12]	Ratio [13]	Ratio [15]	SMILES	viability at 60 µM [1]	CC50 [2]	CC50 [9]	viability at 60 µM [14]
6.9	2	10.3	91.7	15.2	0.52 µM	58.2	85%	21.2			CC(=O)O[C@H]1CC[C@](C)(OC(C)=O)[C@]23OC(C)(C)[C@H]([C@H](OC(=O)/C=C/c4ccccc4)[C@H](OC(=O)c4ccccc4)[C@]12C)[C@H]3OC(C)=O	68.1%	> 60 µM	51.6 µM	
5.9	2	8.7	125.2	15.6	0.5 µM	75.8		15.2			CC(=O)O[C@H]1CC[C@]2(C)O[C@@H]3[C@H]4[C@H](OC(=O)/C=C/c5ccccc5)[C@H](OC(=O)c5ccccc5)[C@@]1(C)[C@]32OC4(C)C		29.4 µM	27.9 µM	
					0.29 µM		83%				CC(=O)O[C@H]1CC[C@](C)(O)[C@]23OC(C)(C)[C@H]([C@H](OC(=O)/C=C/c4ccccc4)[C@H](OC(=O)c4ccccc4)[C@]12C)[C@H]3OC(C)=O		26.3 µM	18.3 µM	
15.8		19.5	90	24.9	0.19 µM	36.1		27.4	3	3	CC(=O)O[C@H]1CC[C@](C)(O)[C@]23OC(C)(C)[C@H]([C@H](OC(=O)/C=C/c4ccccc4)[C@H](OC(=O)c4ccccc4)[C@]12C)[C@H]3OC(=O)CCC(=O)N(C(=O)NC1CCCCC1)C1CCCCC1		56.4 µM	> 60 µM	72.8%
5.6		9.1	86.6	15.1	0.28 µM	30.3	83%	23.7			CC(=O)O[C@H]1CC[C@](C)(O)[C@]23OC(C)(C)[C@H]([C@H](OC(=O)/C=C/c4ccccc4)[C@H](OC(=O)c4ccccc4)[C@]12C)[C@H]3O		26.1 µM	25.5 µM	
11.8	2	14.7	113.5	16.1	0.13 µM	56		17.4	3		CC(=O)O[C@H]1CC[C@](C)(O)[C@]23OC(C)(C)[C@H]([C@H](OC(=O)/C=C/c4ccccc4)[C@H](OC(=O)c4ccccc4)[C@]12C)[C@H]3OC(=O)c1cccnc1	67.7%	> 60 µM	32.6 µM	
